Source: paper PMC2775413 (Bioorganic & medicinal chemistry, 2009)

How the values were obtained:
[1] = Metabolism in fresh mouse brain homogenate with NADPH; assay type: in vitro ADME; conditions: PBS pH 7.4, 37 °C, NADPH in excess
Outline: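 Three fresh mouse brains were homogenized in PBS pH 7.4 (1 mL per brain) with NADPH regenerating buffers A and B, then pooled. Test compound was added from a 200 μM stock and incubated at 37 °C for 0, 10, 20 and 40 min. Reactions were stopped by heating to 95 °C for 1 min. HPLC with UV at 310 or 260 nm depending on compound; analyte/internal standard peak-area ratio normalized to t = 0.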

[2] = Metabolism of prodrugs in fresh mouse plasma with NADPH regenerating system; assay type: in vitro ADME; conditions: 37 °C; for Metabolism in fresh mouse plasma (prodrug remaining by HPLC): NADPH regenerating system, over 80 minutes
[3] = Anaerobic microsome assay for azide metabolism; assay type: in vitro ADME, rat
Outline: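 Rat liver microsomes, NADPH regenerating system, test azide added from a 100 μM stock. PBS was deoxygenated by N2 bubbling for 15 min. Vials were sealed with septa, the headspace N2-purged and kept under an N2 balloon, and equilibrated at 37 °C. Microsomes were injected through the septum and incubated 0, 10, 20, 40 min. Acetonitrile quench, protein precipitation at 0 °C, supernatant dried, reconstituted in 2% formic acid, HPLC; peak area normalized to t = 0.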

[4] = Mouse brain uptake study after i.p. injection; assay type: in vivo; conditions: for Brain AUC over the 20-minute experiment compared with 5: i.p., 5 at 3.7 mg/kg
Standard microsome assay = assay type: in vitro ADME, rat; conditions: 37 °C

Compound: 1-((S)-1-{2-[2-aminoethyl]phenylamino}-5-nitroguanidinopentan-2-ylcarbamoyloxy)ethyl pivalate [Compound 3]
- Metabolism in mouse brain homogenate (compound amount over time) [1]: decreased over the course of the experiment
- Conversion of prodrug to parent compound (4) in mouse plasma ([2]; HPLC peak of 4 over time): converted to the parent compound
- Metabolism in fresh mouse plasma (prodrug remaining by HPLC) [2]: rapid

Compound: Cc1cc(N)nc(C[C@@H]2CNC[C@@H]2OCCN=[N+]=[N-])c1 (racemic) [Compound 1, 6-((4-(2-Azidoethoxy)pyrrolidin-3-yl)methyl)-4-methyl-pyridin-2-amine]
- Metabolism in mouse brain homogenate (compound amount over time) [1]: did not decrease
- Formation of amine from azide (mass spectral analysis of reaction mixtures) ([3]; anaerobic microsome incubation): no peak corresponding to the amine
- Metabolism in fresh mouse plasma (prodrug remaining by HPLC) [2]: No significant metabolism

Compound: CC(=O)N(CCO[C@H]1CNC[C@H]1Cc1cc(C)cc(N)n1)CCc1cccc(F)c1 (racemic) [Compound 6, N-(2-(4-((6-Amino-4-methylpyridin-2-yl)-methyl)pyrrolidin-3-yloxy)ethyl)-N-(3-fluoro-phenethyl)acetamide]
- Time of peak brain concentration ([4]; mouse, i.p. 4.1 mg/kg, 20-minute experiment): 5 min
- Brain AUC over the 20-minute experiment compared with 5 ([4]; mouse): roughly the same

Compound: COC(=O)N(CCO[C@H]1CNC[C@H]1Cc1cc(C)cc(N)n1)CCc1cccc(F)c1 (racemic) [Compound 7, Methyl 2-(4-((6-amino-4-methylpyridin-2-yl)-methyl)pyrrolidin-3-yloxy)ethyl(3-fluoro-phenethyl)carbamate]
- Tmax ([4]; mouse, plasma, ip, 4.3 mg/kg): 5 min

Compound: Cc1cc(N)nc(C[C@@H]2CNC[C@@H]2OCCNCCc2cccc(F)c2)c1 [Compound 5]
- Toxicity in mice ([4]; i.p. injection at 3.7 mg/kg): no toxicity was observed
- Amount of compound lost with rat liver microsomes (Standard microsome assay; over 30 minutes, in presence and absence of NADPH): approximately 20%

Compound: Cc1cc(N)nc(C[C@@H]2CNC[C@@H]2OCCN(CCc2cccc(F)c2)C(=O)OCc2ccccc2)c1 [Compound 8, Benzyl 2-(4-((6-amino-4-methylpyridin-2-yl)-methyl)pyrrolidin-3-yloxy)ethyl(3-fluoro-phenethyl)carbamate]
- Peak plasma concentration ([4]; mouse, i.p. 5.1 mg/kg, 20-minute experiment): around 1 μM
- Brain AUC over the 20-minute experiment compared with 5 ([4]; mouse): much lower

Compound: Cc1cc(-c2ccccc2)nnc1NCCN1CCOCC1 [minaprine, reference compound]
- Concentration remaining with microsomes at 20 min (Standard microsome assay; 20 min): not quantifiable
- Metabolism by microsomes under anaerobic conditions ([3]; 37 °C, deoxygenated buffer, nitrogen atmosphere, NADPH): metabolized readily
